In ChEMBL document CHEMBL3822452, “Polyphenolic compounds with anti-tumour potential from Corchorus olitorius (L.) Tiliaceae, a Nigerian leaf vegetable” (2016):
Activity calls are given as the source filed them. The rule behind the calls is not given here.

Legend:
[1] = system: HeLa; assay: Cytotoxicity against human HeLa cells assessed as cell rounding after 48 hrs by inverted microscopic analysis; assay type: functional, cell-based
Procedure, shortened: (§1)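 HeLa cultures were treated 48 h with increasing compound concentrations in growth medium, with controls given growth medium only. Bright-field images were then taken on an inverted microscope at x10 and examined for cell loss and rounding of remaining cells.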

[2] = system: HeLa; assay: Cytotoxicity against human HeLa cells assessed as loss of cells after 48 hrs by inverted microscopic analysis; assay type: functional, cell-based; procedure, shortened: as §1
[3] = system: NCI-H460; assay: Cytotoxicity against human H460 cells assessed as reduction in cell viability after 48 hrs by alamar blue assay; assay type: functional, cell-based
[4] = system: PC-3; assay: Cytotoxicity against human PC3 cells assessed as reduction in cell viability after 48 hrs by alamar blue assay; assay type: functional, cell-based
[5] = system: HeLa; assay: Cytotoxicity against human HeLa cells assessed as cell viability at 800 uM after 48 hrs by alamar blue assay relative to control; assay type: functional; conditions: read-out: Activity
Procedure, shortened: (§2)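 HeLa cells in MEM with 10% FBS, 1% NEAA, 2 mM glutamine and 1% antibiotic-antimycotic were seeded at 1 x 10^5 cells/ml and grown 24 h at 37°C, 5% CO2. They were exposed 48 h to compound serially diluted in growth medium, in duplicate wells. Alamar Blue was added for 3 h, then 30 min at room temperature, and fluorescence read at ex 544/em 590 nm. Values are % of DMSO-only control, means ± SEM, with ANOVA and Dunnett's test.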

[6] = system: HeLa; assay: Cytotoxicity against human HeLa cells assessed as cell viability at 1600 uM after 48 hrs by alamar blue assay relative to control; assay type: functional; conditions: read-out: Activity; procedure, shortened: as §2

SMILES	Activity [1]	Activity [2]	Activity [3]	Activity [4]	viability at 800 µM [5] [%]	viability at 1600 µM [6] [%]
COC(=O)[C@@]1(OC(=O)/C=C/c2ccc(O)c(O)c2)C[C@@H](O)[C@@H](OC(=O)/C=C/c2ccc(O)c(O)c2)[C@H](OC(=O)/C=C/c2ccc(O)c(O)c2)C1	Dose-dependent effect	Dose-dependent effect	inactive	inactive	71	19.6
COc1cc(/C=C/C(=O)OC(=O)/C=C/c2ccc(O)c(OC)c2)ccc1O	Dose-dependent effect	Dose-dependent effect	inactive	inactive	22.3	5.3
